Several values for one entry are separate records, joined by “and”; a condition that tells them apart may be missing. Equal entries are not always repeated. Where two headings read alike, the source gives them in different places.
Columns and labels:
[1] = target: T1, human D2 receptor (short isoform, D2S) (Homo sapiens, UniProt P14416); experiment: cell-based; assay type: binding
[2] = target: T1, human D2 receptor (short isoform, D2S); assay type: binding
[3] = cited from earlier work
[4] = target: T1, human D2 receptor (short isoform, D2S); assay type: binding; remark: listed apart in the source
arrestin3 = assay type: cell-based, rat; details: tetracycline 1 μg/ml 24 h; triple-transfected cells vs untreated cells; n=2
In short: (§1)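 T-REx-293 cells stably triple-transfected with D2S receptor, tetracycline-inducible GRK2 and arrestin3; tetracycline 1 μg/ml (final) or vehicle 24 h at 36 °C. Lysed in 1% dodecyl maltopyranoside/PBS with protease inhibitors and N-ethylmaleimide; 20 μg protein run on 7.5% SDS-PAGE, PVDF. Rabbit polyclonal primaries 1 h RT (anti-GRK2 1:1000; anti-arrestin3 1:500), HRP anti-rabbit 1:15,000; ECL-Plus imaging and quantitation; % increase versus untreated cells.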

GRK2 = experiment: Western blot of tetracycline-induced GRK2 expression in triple-transfected cells; assay type: cell-based, bovine; details: tetracycline 1 μg/ml 24 h; triple-transfected cells vs untreated cells; n=3
In short: as §1

[5] = read-out: Internalized D2 receptor (Q+/MTSET+) KI(i)
[6] = read-out: Surface D2 receptor (Q-/MTSET-) KI(s)
[7] = internalized (Q+/MTSET+) vs surface (Q-/MTSET-)

T1 sequence (P14416 1-414 isoform P14416-2): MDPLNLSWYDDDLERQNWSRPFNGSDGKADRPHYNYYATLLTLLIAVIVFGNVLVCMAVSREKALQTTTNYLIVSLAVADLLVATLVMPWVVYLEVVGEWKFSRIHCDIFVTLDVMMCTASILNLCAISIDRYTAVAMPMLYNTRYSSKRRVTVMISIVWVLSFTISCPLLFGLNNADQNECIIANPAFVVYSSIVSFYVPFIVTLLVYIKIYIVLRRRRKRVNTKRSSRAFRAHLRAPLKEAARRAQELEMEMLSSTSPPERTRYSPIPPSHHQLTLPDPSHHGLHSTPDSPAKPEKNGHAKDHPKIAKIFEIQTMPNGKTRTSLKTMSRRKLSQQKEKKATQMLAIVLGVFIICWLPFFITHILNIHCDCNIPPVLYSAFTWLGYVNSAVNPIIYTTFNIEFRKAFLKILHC

## CCN1CCCC1CNC(=O)c1cc(S(N)(=O)=O)ccc1OC (stereo not drawn) [Sulpiride]
[1]
  fraction of D2 receptors on the surface: 80.9%
  fraction of D2 receptors on the surface (high affinity): 85.8% and 43.1%
[2]
  fraction of D2 receptors with high affinity: 90% and 55% and 89.9%

## CCN1CCC[C@H]1CNC(=O)c1c(O)c(Cl)cc(Cl)c1OC [Raclopride]
[1]
  increase in the Ki at internalized receptors (decrease in affinity): about 2 fold

## CCCN1CCOC2c3cc(O)ccc3CCC21 (single isomer, unassigned; (+)) [PHNO, (+)-4-propyl-3,4,4a,5,6,10b-hexahydro-2H-naphtho[1,2-b][1,4]oxazin-9-ol]
[3]; ref Wilson et al, 2005
  Lipophilicity (Log P): 2.1 ^d†

## CCN1CCC[C@H]1CNC(=O)c1c(OC)ccc(I)c1O [IBZM]
[1]; [5]
  Ki: 0.23 ± 0.11 nM
[1]; [6]
  Ki: 0.19 ± 0.05 nM

## CCN1CCC[C@H]1CNC(=O)c1cc(I)cc(OC)c1OC [Epidepride]
[3]; ref Kessler et al, 1991
  Lipophilicity (Log kw): 2.1 ^c‡
[1]
  Affinity shift Ki(i)/Ki(s): 2.4

## CC[11CH2]N1CCc2cccc3c2C1Cc1ccc(O)c(O)c1-3 (single isomer, unassigned; (-)) [NPA, (-)-N-[11C]propyl-norapomorphine]
[3]; ref Wilson et al, 2005
  Lipophilicity (Log P): 2.5 ^d†

## C=CCN1CCC[C@H]1CNC(=O)c1cc(CCCF)cc(OC)c1OC [Fallypride]
[3]; ref Laruelle, 2000
  Lipophilicity (Log P): 2.4 ^a†
[1]; Internalized D2 receptor (Q+/MTSET+) KI(i)
  Ki: 0.92 ± 0.31 nM
[1]; Surface D2 receptor (Q-/MTSET-) KI(s)
  Ki: 0.32 ± 0.06 nM
[1]; [7]
  Affinity shift Ki(i)/Ki(s): 2.9

## CN1CN(c2ccccc2)C2(CCN(CCCC(=O)c3ccc(F)cc3)CC2)C1=O [NMSP, N-methylspiperone]
[3]; ref Laruelle, 2000
  Lipophilicity (Log P): 3.3 ^a†

## C[N+](C)(C)CCSS(C)(=O)=O.[Br-] [MTSET, [2-(trimethylammonium)ethyl] methanethiosulfonate bromide]
[4]
  [3H]NMSP binding remaining, % of the total binding: 10%

## CN(C)[C@@H]1C(O)=C(C(N)=O)C(=O)[C@@]2(O)C(O)=C3C(=O)c4c(O)cccc4[C@@](C)(O)[C@H]3C[C@@H]12 [Tetracycline]
arrestin3
  increase in arrestin3 expression: 538 ± 75%
GRK2
  increase in GRK2 expression: 190 ± 24%

## CCN1CCC[C@H]1CNC(=O)c1cc(Br)cc(OC)c1OC [FLB 457]
[3]; ref Loc'h et al, 1996
  Lipophilicity (Log kw): 1.9 ^b‡
[1]; [7]
  Affinity shift Ki(i)/Ki(s): 3.0
[1]; [5]
  Ki: 0.09 ± 0.02 nM
[1]; [6]
  Ki: 0.03 ± 0.01 nM

## CCN1CCC[C@H]1CNC(=O)c1c(OC)ccc([123I])c1O [IBZM]
[3]; ref Laruelle, 2000
  Lipophilicity (Log P): 2.8 ^a†
[1]; [7]
  Affinity shift Ki(i)/Ki(s): 1.2

Source: article PMC2813939 (Neuropsychopharmacology : official publication of the …, 2009)
